Source: PubChem
SUMO1-SIM PPI = modulators of human SUMO1-mediated protein-protein interactions | P63165 | SUMO1 binding to a labelled peptide, TR-FRET, 1 h | inhibition, % at 20 µM | 0.33% of 360,000 active | AID 602429; in the data active means inhibition above about 37%
Scp-1 inhibitor = inhibitors of human Scp-1 phosphatase; Recombinant Scp1, phosphopeptide, malachite green phosphate absorbance; 0.88% of 340,000 active; Q9GZU7; inhibition, % at 20 µM; AID 493091;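 active means inhibition above about 50% at 20 µM, limit read from the data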;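 further: plate controls were DMSO wells with enzyme for no effect and wells lacking enzyme for full effect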
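System: SCP-1 catalytic domain; Reagent: Phospho 17-mer peptide substrate; Doses: one concentration, 20 µM, with 1.0% DMSO; Incubation: 45 min room-temperature reaction, 5 min colour, 30 min stabiliser; Signal: Phosphate-binding colour reagent, absorbance read at 630 nm.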
CFTR F508del cor = correctors of CFTR F508del function in bronchial epithelial cells; CFBE cells, YFP halide quenching; stimulated with forskolin plus potentiator P3; % fluorescence drop versus neutral controls; activity (quench increase), % at 7.58 µM; 0.36% of 350,000 active; AID 720511;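 active means mean added fluorescence quench of at least 8% versus neutral control, with both replicates also reaching 8%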;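 further: cells transiently co-express mutant CFTR-F508del with the halide-sensitive YFP; corrector assay measuring rescue of mutant channel to the surface after 24 h compound exposure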
LMPTP block = LMPTP (human) inhibition; AID 651560; P24666; recombinant LMPTP-A, OMFP fluorogenic substrate, fluorescence intensity; inhibition, % at 20 µM; 0.22% of 360,000 active;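 active means compounds that cut the enzyme signal by at least half of the control window in the single-dose screen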;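 further: plate controls were DMSO wells with enzyme plus substrate for no effect and substrate without enzyme for full effect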
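Assay system: LMPTP-A enzyme. Input: 0.625 nM LMPTP-A final. Probe or stimulus: 400 µM OMFP. Compound dosing: single 20 µM dose. Schedule: 50 min dark incubation at room temperature. Detection: fluorescence intensity of OMFP turnover product. Read-out: percent inhibition versus substrate-only and uninhibited controls. Benchmarks: no-enzyme low control, uninhibited high control.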
STEP block = STEP (human) phosphatase inhibition; P54829; inhibition, % at 20 µM; recombinant STEP, OMFP fluorogenic substrate, fluorescence; AID 588621; 0.25% of 360,000 active;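 active means inhibition at 20 µM, scaled per plate between control wells, above about 37%, limit read from the data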;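 further: 0% = DMSO with enzyme and substrate and 100% = substrate only without enzyme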
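Material: STEP (striatal-enriched tyrosine phosphatase) enzyme, cell-free; Compound dosing: 20 µM single dose in 1% DMSO; Technique: fluorescence read at 480 nm ex / 540 nm em; Times: reaction 20 min, ambient temperature; Medium: 50 mM Bis-Tris pH 6.0 with 2.5 mM DTT and 0.005% Tween 20; Also added: OMFP at 25 µM.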
DNMT1 block = inhibitors of human DNMT1. DNMT1 molecular beacon, Hinp1I cleavage, fluorescence. inhibition (reported as % activation of signal), % at 10 µM. 0.83% of 360,000 active; in the data active means inhibition above about 50%
Target sequence (P26358 504-1616 limits assumed): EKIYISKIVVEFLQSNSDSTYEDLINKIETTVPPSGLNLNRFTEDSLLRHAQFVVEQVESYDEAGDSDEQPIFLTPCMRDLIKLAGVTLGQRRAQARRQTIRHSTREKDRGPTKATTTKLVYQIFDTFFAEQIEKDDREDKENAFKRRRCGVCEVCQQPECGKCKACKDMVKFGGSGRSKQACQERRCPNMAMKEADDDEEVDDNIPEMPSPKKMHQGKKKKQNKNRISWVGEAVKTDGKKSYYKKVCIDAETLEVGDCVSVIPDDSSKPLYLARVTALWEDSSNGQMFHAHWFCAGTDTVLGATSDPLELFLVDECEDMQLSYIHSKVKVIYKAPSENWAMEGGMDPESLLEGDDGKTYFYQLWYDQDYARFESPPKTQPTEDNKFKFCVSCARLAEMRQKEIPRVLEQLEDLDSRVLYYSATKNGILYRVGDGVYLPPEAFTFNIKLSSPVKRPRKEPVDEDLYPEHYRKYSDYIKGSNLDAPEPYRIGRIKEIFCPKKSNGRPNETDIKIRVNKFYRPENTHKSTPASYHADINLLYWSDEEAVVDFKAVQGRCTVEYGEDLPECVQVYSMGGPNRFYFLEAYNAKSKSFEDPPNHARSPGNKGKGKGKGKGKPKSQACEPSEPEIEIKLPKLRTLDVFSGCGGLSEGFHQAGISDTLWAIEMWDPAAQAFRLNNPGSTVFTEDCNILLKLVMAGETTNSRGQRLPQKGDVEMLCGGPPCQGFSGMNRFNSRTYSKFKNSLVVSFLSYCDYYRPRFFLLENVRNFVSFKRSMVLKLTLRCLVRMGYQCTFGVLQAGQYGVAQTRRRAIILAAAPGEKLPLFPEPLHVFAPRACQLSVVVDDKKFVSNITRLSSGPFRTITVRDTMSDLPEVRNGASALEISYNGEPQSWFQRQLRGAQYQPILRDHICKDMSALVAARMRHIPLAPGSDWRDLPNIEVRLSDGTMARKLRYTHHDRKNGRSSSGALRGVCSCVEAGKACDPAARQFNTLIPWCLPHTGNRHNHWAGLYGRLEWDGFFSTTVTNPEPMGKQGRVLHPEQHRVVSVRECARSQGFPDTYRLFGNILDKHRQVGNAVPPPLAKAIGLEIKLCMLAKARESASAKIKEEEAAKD
DNMT1 interf DR = shows spectral interference in the DNMT1 beacon assay; shares compounds with DNMT1 block; molecular beacon fluorescence, spectral interference counter-screen; IC50, µM; 200 tested, under 10 active; AID 602382; call rule not given here
DNMT1 confirm = confirmation of human DNMT1 inhibitors. DNMT1 molecular beacon HinP1I cleavage, fluorescence. shares compounds with DNMT1 block. inhibition, % at 10 µM. 8% of 2,300 active;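 active means average inhibition of at least 30% in the single-concentration confirmation test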
DNMT1 interf = counter-screen for DNMT1 inhibitors: spectral interference | shares compounds with DNMT1 block | DNMT1 molecular beacon spectral interference counterscreen, fluorescence 485/520 | activation (fluorescence interference), % at 10 µM | 1% of 2,300 active;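 active means activation of at least 30% at 10 µM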;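 further: DNMT1 catalytic domain with a HinP1I cleavage step and a FAM/dabcyl DNA beacon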
* = called active by the depositor; . = not tested or not shown. Only some compounds are listed: those with a hit (about 1.6% of all), similar ones and a draw of the others.

SMILES | SUMO1-SIM PPI | Scp-1 inhibitor | CFTR F508del cor | LMPTP block | STEP block | DNMT1 block | DNMT1 confirm | DNMT1 interf | others
CC(C)Sc1nc2sc3c(c2c2nnc(SCC(=O)NCc4ccco4)n12)CCCC3 | 18.1 | 34.7 | . | 8.3 | 2.6 | 65.4* | 3.3 | 1.2
O=C(c1ccc(=O)oc1)N1CCOCC1 | 9.8 | 76.5* | . | -1.4 | 15.2 | 103.4* | 63.9* | -2.5 | DNMT1 interf DR=>99
CC1=NN(c2ccccc2)C(=O)C1/C=C1\NC(=S)NC1=O (stereo not drawn) | 32.6 | 1.9 | -2.9 | 4.0 | 4.9 | 90.5* | 37.6* | -2.0 | DNMT1 interf DR=>99
O=C1/C(=C\c2ccc(-c3ccccc3[N+](=O)[O-])o2)C(c2ccccc2)=NN1c1ccccc1 | 20.5 | -19.9 | . | 3.2 | 0.2 | 62.8* | 13.9 | 1.0
COc1ccc(NC(=O)CSc2ccc3c4c(cccc24)C(=O)c2ccccc2-3)cc1 | -10.4 | -7.3 | . | 3.0 | 0.3 | 60.8* | 5.2 | 1.5
Cc1nc(SCC(=O)NCc2ccco2)c2c3c(sc2n1)CCCC3 | 1.4 | 8.9 | . | 1.9 | 4.6 | -0.1 | . | .
O=C(O)c1ccc(-n2cccc2/C=C2/NC(=O)N(c3ccccc3)C2=O)cc1 | 88.6* | 89.0* | 1.0 | 26.5 | 72.8* | 92.8* | 82.9* | -2.8 | DNMT1 interf DR=>99
Cc1nn(CCc2nc(-c3ccco3)cs2)c2[nH]c(=O)cc(C(F)(F)F)c12 | 32.2 | 19.6 | -2.5 | 2.1 | 7.5 | 60.6* | 0.2 | -1.8
O=C(O)c1ccc(-n2cccc2/C=C2/SC(=O)N(CC(=O)N3CCCC3)C2=O)cc1 | 80.9* | 75.6* | -1.2 | 18.3 | 92.7* | 91.4* | 81.2* | -4.5 | DNMT1 interf DR=>99
N#Cc1ccccc1S(=O)(=O)NC(=O)[C@H]1O[C@@H](n2cnc3c(N)ncnc32)[C@H](O)[C@@H]1O | 2.5 | . | 0.2 | -2.0 | -0.6 | 83.5* | 4.5 | -0.7
O=C(CCCN1C(=O)/C(=C/c2cccs2)SC1=S)Nc1cc([N+](=O)[O-])ccc1O | -3.0 | -5.3 | -1.9 | -0.1 | 1.0 | -1.2 | . | .
Cn1ccc2c(N3c4ccccc4CCc4ccccc43)cc3c(c21)C1CCC3O1 (stereo not drawn) | -6.5 | . | 2.9 | 4.9 | 5.5 | 50.2* | 1.1 | 1.9
Cc1ccc(-c2nc3ccccc3o2)cc1NC(=S)NC(=O)c1cccs1 | 0.6 | 0.8 | . | 0.2 | 1.1 | 55.0* | -0.3 | -1.6
CO[C@@H]1CN(C)C(=O)c2cc(NC(=O)Nc3ccccc3Cl)ccc2OC[C@@H](C)N(S(=O)(=O)CC(F)(F)F)C[C@H]1C | . | . | -3.0 | . | . | . | . | .
O=C1CN(Cc2ccccc2)C[C@H]2[C@@H](c3ccc(-c4ccccc4F)cc3)[C@@H](CO)N12 | . | . | -2.3 | . | . | . | . | .
Cc1sc2nc(SCC(=O)N(C)Cc3ccccc3)n(-c3ccccc3)c(=O)c2c1C | -1.8 | -11.2 | . | 4.9 | 5.0 | 70.4* | -1.1 | -5.3
C=C(C)C(=O)Nc1ccc(OC(F)(F)C(F)F)c(NC(=O)C(=C)C)c1 | 0.2 | 44.5 | . | -0.2 | 2.8 | 56.0* | 4.3 | 6.3
CN1CCN(C(=O)C[C@@H]2C=C[C@H](NC(=O)Cc3ccccn3)[C@@H](CO)O2)CC1 | . | . | -0.4 | . | . | . | . | .
O=C(CSc1ccc2ccccc2n1)Nc1nsc(-c2ccc(Cl)cc2)n1 | 43.1* | 0.1 | . | 55.9* | 13.7 | 76.6* | 1.1 | -2.9
Cc1nc2sccn2c(=O)c1CCN1CCC(=C(c2ccc(F)cc2)c2ccc(F)cc2)CC1 | 1.7 | -3.8 | 1.7 | 6.3 | -0.7 | 59.2* | -0.9 | 1.2
CCCCn1c(=NC(C)=O)c(C#N)cc2c(=O)n3cccc(C)c3nc21 | -3.8 | 10.5 | 0.3 | 8.5 | 8.8 | 63.6* | 0.3 | 1.8
Cc1cc(NC(=O)c2cc(C)on2)no1 | 0.7 | 2.8 | . | -0.1 | -2.9 | 0.9 | . | .
O=C1N/C(=C/c2ccc(Br)cc2)C(O)=C1C=NCc1ccccc1 | -2.5 | -1.8 | . | 0.5 | -1.5 | 61.9* | 0.1 | 1.4
COCCn1c2nc(=O)n(-c3ccccc3)c(=O)c-2nc2ccccc21 | -27.7 | . | 3.0 | -4.7 | -78.8 | 98.9* | 45.6* | 71.9*
O=C(NCC[C@H]1CC[C@H](NC(=O)C2CCCCC2)[C@@H](CO)O1)c1ccc(F)cc1 | . | . | 1.3 | . | . | . | . | .
SMILES | SUMO1-SIM PPI | Scp-1 inhibitor | CFTR F508del cor | LMPTP block | STEP block | DNMT1 block | DNMT1 confirm | DNMT1 interf | others
CC1CCN(C(=O)c2ccc(S(=O)(=O)N3CCCCCC3)cc2)CC1 | -6.8 | -1.1 | -2.6 | -1.5 | 0.3 | 2.4 | . | .
O=C(N/N=C/c1ccc([N+](=O)[O-])o1)C(=O)Nc1ccc(C(=O)O)cc1 | -24.3 | 9.0 | -2.3 | 3.7 | 0.9 | -3.1 | . | .
O=C(c1ccc(=O)oc1)N1CCCc2ccccc21 | 11.5 | 43.0 | . | 2.0 | 12.9 | 105.0* | 9.9 | -4.4
CCC/C(=N\NC(=O)CNC(=O)/C=C/c1ccco1)c1ccccc1 | -6.3 | 6.1 | . | -2.3 | 4.1 | 7.6 | . | .
COCCCNC(=O)C1CC(=O)N(Cc2ccc(OC)cc2)C1 (stereo not drawn) | 0.1 | -8.9 | . | -1.1 | 3.0 | -1.2 | . | .
CCNC(=O)[C@H]1[C@H](CO)[C@H]2Cn3c(ccc(-c4ccccc4F)c3=O)[C@@H]1N2Cc1cccnc1 | . | . | -0.5 | . | . | . | . | .
Cc1cc2cc(CNS(=O)(=O)c3ccc4ccccc4c3)ccc2n1C | -17.5 | -3.9 | 0.6 | 9.0 | 1.9 | 53.6* | 3.9 | 1.3
CCCCN1C(=O)C(=O)NC[C@@H]1CCCCN | 0.2 | -3.0 | -4.3 | -4.8 | -1.1 | 0.1 | . | .
CCOc1ccc(S(=O)(=O)NCc2ccccc2)cc1C(N)=O | -4.8 | -5.3 | 2.4 | -0.1 | 3.4 | 2.7 | . | .
COc1ccc(S(=O)(=O)N(C)C[C@H]2OCCCC[C@@H](C)Oc3ccc(NC(=O)CCCCCC(=O)Nc4ccccc4N)cc3C(=O)N([C@H](C)CO)C[C@@H]2C)cc1 | . | . | 1.1 | . | . | . | . | .
O=C(COC(=O)Cc1ccsc1)Nc1ccc(Cl)c(S(=O)(=O)N2CCOCC2)c1 | -1.8 | -4.9 | -0.8 | -0.4 | -2.3 | 77.4* | 1.0 | 3.2
O=C1NC(=S)S/C1=C\c1coc2ccc(O)cc2c1=O | 5.8 | 4.5 | 2.8 | 3.2 | 67.5* | 80.9* | 0.5 | 0.7
COc1ccccc1NC(=O)COC(=O)c1ccc2c(c1)OCCO2 | -2.9 | -4.6 | 6.7 | 2.1 | 2.3 | 3.7 | . | .
O=[N+]([O-])c1ccc(/C=C/C2=NN(c3ccccc3)C(c3ccco3)C2)o1 (stereo not drawn) | -15.8 | 78.9* | 16.1* | 10.2 | 4.9 | 75.1* | 1.6 | 4.7
Cn1c(=O)c(Nc2ccc(O)cc2)c2c3c(cccc31)C(=O)c1ccccc1-2 | -8.9 | 31.9 | 1.2 | 6.5 | 7.9 | 61.5* | 11.6 | 8.2
